According to ChEMBL document CHEMBL1125594 (J Med Chem, 1991):

Test system: Nucleic Acid
Assay: Antitumor potency on human breast MCF-7 cell lines.
Type: functional, cell-based
Conditions: MCF7
Outline: (§1)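 Human lines kept in RPMI-1640 with 5% FBS, L-glutamine and penicillin/streptomycin; seeded as single-cell suspensions at 2000 (MCF-7), 500 (WiDr) or 750 (2780) cells/well. Drugs in DMSO, serially diluted in PBS pH 7.4 in half-log steps, were added on day 2 (final DMSO ≤0.1%). Exposure 6 days at 37 °C, 5% CO2. MTT was added for 4 h, formazan dissolved in DMSO, A570 read as % of untreated control. 6 wells per concentration, ≥2 assays, IC50s averaged.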

Structure (SMILES)	IC50
COCCOCCOC1=C(C)C(=O)C2=C(C1=O)C(COC(N)=O)[C@@]1(OC)C3NC3CN21 (some centres undefined)	8.22 nM
CO[C@@]12C(COC(N)=O)C3=C(C(=O)C(C)=C(OCCO)C3=O)N1CC1NC12 (some centres undefined)	3.69 nM
CO[C@@]12C(COC(N)=O)C3=C(C(=O)C(C)=C(OCCSc4ccccc4)C3=O)N1CC1NC12 (some centres undefined)	1.4 nM
CO[C@@]12C(COC(N)=O)C3=C(C(=O)C(C)=C(Nc4ccc([N+](=O)[O-])cc4)C3=O)N1CC1NC12 (some centres undefined)	1.53 nM
CO[C@@]12C(COC(N)=O)C3=C(C(=O)C(C)=C(OCc4ccccc4)C3=O)N1CC1NC12 (some centres undefined)	1.43 nM
CO[C@@]12C(COC(N)=O)C3=C(C(=O)C(C)=C(Nc4cccc(I)c4)C3=O)N1CC1NC12 (some centres undefined)	1.87 nM
CO[C@@]12C(COC(N)=O)c3c(O)c(N=C4C=CC(=O)C=C4)c(C)c(O)c3N1CC1NC12 (some centres undefined)	16.9 nM
CO[C@@]12C(COC(N)=O)C3=C(C(=O)C(C)=C(OCC4CCC4)C3=O)N1CC1NC12 (some centres undefined)	0.21 nM
CO[C@@]12C(COC(N)=O)C3=C(C(=O)C(C)=C(Nc4ccc(F)cc4)C3=O)N1CC1NC12 (some centres undefined)	1.77 nM
CO[C@@]12C(COC(N)=O)C3=C(C(=O)C(C)=C(OCCSSCCO)C3=O)N1CC1NC12 (some centres undefined)	3.92 nM
CO[C@@]12C(COC(N)=O)C3=C(C(=O)C(C)=C(Nc4nc(C)cs4)C3=O)N1CC1NC12 (some centres undefined)	3.13 nM
CO[C@@]12C(COC(N)=O)C3=C(C(=O)C(C)=C(OCCOc4ccccc4)C3=O)N1CC1NC12 (some centres undefined)	0.72 nM
CO[C@@]12C(COC(N)=O)C3=C(C(=O)C(C)=C(OC4CC4)C3=O)N1CC1NC12 (some centres undefined)	1.12 nM
CO[C@@]12C(COC(N)=O)C3=C(C(=O)C(C)=C(NCCCO)C3=O)N1CC1NC12 (some centres undefined)	132 nM

Test system: Nucleic Acid
Assay: Antitumor potency on human ovarian 2780 cell lines.
Type: functional
Conditions: not given
Outline: as §1

Structure (SMILES)	IC50
COCCOCCOC1=C(C)C(=O)C2=C(C1=O)C(COC(N)=O)[C@@]1(OC)C3NC3CN21 (some centres undefined)	4.57 nM
CO[C@@]12C(COC(N)=O)C3=C(C(=O)C(C)=C(OCCO)C3=O)N1CC1NC12 (some centres undefined)	6.85 nM
CO[C@@]12C(COC(N)=O)C3=C(C(=O)C(C)=C(OCCSc4ccccc4)C3=O)N1CC1NC12 (some centres undefined)	0.53 nM
CO[C@@]12C(COC(N)=O)C3=C(C(=O)C(C)=C(Nc4ccc([N+](=O)[O-])cc4)C3=O)N1CC1NC12 (some centres undefined)	0.59 nM
CO[C@@]12C(COC(N)=O)C3=C(C(=O)C(C)=C(OCc4ccccc4)C3=O)N1CC1NC12 (some centres undefined)	0.26 nM
CO[C@@]12C(COC(N)=O)C3=C(C(=O)C(C)=C(Nc4cccc(I)c4)C3=O)N1CC1NC12 (some centres undefined)	1.68 nM
CO[C@@]12C(COC(N)=O)c3c(O)c(N=C4C=CC(=O)C=C4)c(C)c(O)c3N1CC1NC12 (some centres undefined)	16.4 nM
CO[C@@]12C(COC(N)=O)C3=C(C(=O)C(C)=C(OCC4CCC4)C3=O)N1CC1NC12 (some centres undefined)	0.27 nM
CO[C@@]12C(COC(N)=O)C3=C(C(=O)C(C)=C(Nc4ccc(F)cc4)C3=O)N1CC1NC12 (some centres undefined)	3.03 nM
CO[C@@]12C(COC(N)=O)C3=C(C(=O)C(C)=C(OCCSSCCO)C3=O)N1CC1NC12 (some centres undefined)	1.36 nM
CO[C@@]12C(COC(N)=O)C3=C(C(=O)C(C)=C(Nc4nc(C)cs4)C3=O)N1CC1NC12 (some centres undefined)	1.74 nM
CO[C@@]12C(COC(N)=O)C3=C(C(=O)C(C)=C(OCCOc4ccccc4)C3=O)N1CC1NC12 (some centres undefined)	0.16 nM
CO[C@@]12C(COC(N)=O)C3=C(C(=O)C(C)=C(OC4CC4)C3=O)N1CC1NC12 (some centres undefined)	0.56 nM
CO[C@@]12C(COC(N)=O)C3=C(C(=O)C(C)=C(NCCCO)C3=O)N1CC1NC12 (some centres undefined)	76.4 nM

Test system: Nucleic Acid
Assay: Antitumor potency on human colon WIDR cell lines.
Type: functional, cell-based
Conditions: not given
Outline: as §1

Structure (SMILES)	IC50
COCCOCCOC1=C(C)C(=O)C2=C(C1=O)C(COC(N)=O)[C@@]1(OC)C3NC3CN21 (some centres undefined)	4.57 nM
CO[C@@]12C(COC(N)=O)C3=C(C(=O)C(C)=C(OCCO)C3=O)N1CC1NC12 (some centres undefined)	4.22 nM
CO[C@@]12C(COC(N)=O)C3=C(C(=O)C(C)=C(OCCSc4ccccc4)C3=O)N1CC1NC12 (some centres undefined)	0.15 nM
CO[C@@]12C(COC(N)=O)C3=C(C(=O)C(C)=C(Nc4ccc([N+](=O)[O-])cc4)C3=O)N1CC1NC12 (some centres undefined)	0.42 nM
CO[C@@]12C(COC(N)=O)C3=C(C(=O)C(C)=C(OCc4ccccc4)C3=O)N1CC1NC12 (some centres undefined)	0.13 nM
CO[C@@]12C(COC(N)=O)C3=C(C(=O)C(C)=C(Nc4cccc(I)c4)C3=O)N1CC1NC12 (some centres undefined)	0.21 nM
CO[C@@]12C(COC(N)=O)c3c(O)c(N=C4C=CC(=O)C=C4)c(C)c(O)c3N1CC1NC12 (some centres undefined)	6.3 nM
CO[C@@]12C(COC(N)=O)C3=C(C(=O)C(C)=C(OCC4CCC4)C3=O)N1CC1NC12 (some centres undefined)	0.19 nM
CO[C@@]12C(COC(N)=O)C3=C(C(=O)C(C)=C(Nc4ccc(F)cc4)C3=O)N1CC1NC12 (some centres undefined)	1.63 nM
CO[C@@]12C(COC(N)=O)C3=C(C(=O)C(C)=C(OCCSSCCO)C3=O)N1CC1NC12 (some centres undefined)	1.48 nM
CO[C@@]12C(COC(N)=O)C3=C(C(=O)C(C)=C(Nc4nc(C)cs4)C3=O)N1CC1NC12 (some centres undefined)	1.32 nM
CO[C@@]12C(COC(N)=O)C3=C(C(=O)C(C)=C(OCCOc4ccccc4)C3=O)N1CC1NC12 (some centres undefined)	0.12 nM
CO[C@@]12C(COC(N)=O)C3=C(C(=O)C(C)=C(OC4CC4)C3=O)N1CC1NC12 (some centres undefined)	0.21 nM
CO[C@@]12C(COC(N)=O)C3=C(C(=O)C(C)=C(NCCCO)C3=O)N1CC1NC12 (some centres undefined)	102 nM

Species: Mus musculus
Assay: Minimum effective dose was measured against P388 leukemia in mice.
Type: functional
Conditions: not given

Structure (SMILES)	MED
COCCOCCOC1=C(C)C(=O)C2=C(C1=O)C(COC(N)=O)[C@@]1(OC)C3NC3CN21 (some centres undefined)	0.11 µmol/kg
CO[C@@]12C(COC(N)=O)C3=C(C(=O)C(C)=C(OCCO)C3=O)N1CC1NC12 (some centres undefined)	0.017 µmol/kg
CO[C@@]12C(COC(N)=O)C3=C(C(=O)C(C)=C(OCCSc4ccccc4)C3=O)N1CC1NC12 (some centres undefined)	6.73
CO[C@@]12C(COC(N)=O)C3=C(C(=O)C(C)=C(OCc4ccccc4)C3=O)N1CC1NC12 (some centres undefined)	0.24 µmol/kg
CO[C@@]12C(COC(N)=O)C3=C(C(=O)C(C)=C(OCC4CCC4)C3=O)N1CC1NC12 (some centres undefined)	0.99 µmol/kg
CO[C@@]12C(COC(N)=O)C3=C(C(=O)C(C)=C(OCCSSCCO)C3=O)N1CC1NC12 (some centres undefined)	0.026 µmol/kg
CO[C@@]12C(COC(N)=O)C3=C(C(=O)C(C)=C(OCCOc4ccccc4)C3=O)N1CC1NC12 (some centres undefined)	3.5 µmol/kg
CO[C@@]12C(COC(N)=O)C3=C(C(=O)C(C)=C(OC4CC4)C3=O)N1CC1NC12 (some centres undefined)	0.13 µmol/kg

Test system: P388
Assay: Antitumor potency on P388 leukemia cells in culture
Type: functional, cell-based
Conditions: Mus musculus
Outline: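 P388 cells (ATCC CCL-46) plated as a single-cell suspension at 300 cells/well. Drugs in DMSO, serially diluted in PBS pH 7.4 in half-log steps, were added on day 1 (final DMSO ≤0.1%). Exposure 6 days at 37 °C, 5% CO2. MTT was added for 4 h, formazan dissolved in DMSO, absorbance read at 570 nm as % of untreated control. 6 wells per concentration, ≥2 assays, IC50 averaged.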

Structure (SMILES)	IC50
COCCOCCOC1=C(C)C(=O)C2=C(C1=O)C(COC(N)=O)[C@@]1(OC)C3NC3CN21 (some centres undefined)	4.1 nM
CO[C@@]12C(COC(N)=O)C3=C(C(=O)C(C)=C(OCCO)C3=O)N1CC1NC12 (some centres undefined)	0.71 nM
CO[C@@]12C(COC(N)=O)C3=C(C(=O)C(C)=C(OCCSc4ccccc4)C3=O)N1CC1NC12 (some centres undefined)	1.21 nM
CO[C@@]12C(COC(N)=O)C3=C(C(=O)C(C)=C(Nc4ccc([N+](=O)[O-])cc4)C3=O)N1CC1NC12 (some centres undefined)	0.44 nM
CO[C@@]12C(COC(N)=O)C3=C(C(=O)C(C)=C(OCc4ccccc4)C3=O)N1CC1NC12 (some centres undefined)	0.018 nM
CO[C@@]12C(COC(N)=O)C3=C(C(=O)C(C)=C(Nc4cccc(I)c4)C3=O)N1CC1NC12 (some centres undefined)	1.42 nM
CO[C@@]12C(COC(N)=O)c3c(O)c(N=C4C=CC(=O)C=C4)c(C)c(O)c3N1CC1NC12 (some centres undefined)	5.86 nM
CO[C@@]12C(COC(N)=O)C3=C(C(=O)C(C)=C(OCC4CCC4)C3=O)N1CC1NC12 (some centres undefined)	0.41 nM
CO[C@@]12C(COC(N)=O)C3=C(C(=O)C(C)=C(Nc4ccc(F)cc4)C3=O)N1CC1NC12 (some centres undefined)	3.03 nM
CO[C@@]12C(COC(N)=O)C3=C(C(=O)C(C)=C(OCCSSCCO)C3=O)N1CC1NC12 (some centres undefined)	1.87 nM
CO[C@@]12C(COC(N)=O)C3=C(C(=O)C(C)=C(Nc4nc(C)cs4)C3=O)N1CC1NC12 (some centres undefined)	0.5 nM
CO[C@@]12C(COC(N)=O)C3=C(C(=O)C(C)=C(OCCOc4ccccc4)C3=O)N1CC1NC12 (some centres undefined)	0.082 nM
CO[C@@]12C(COC(N)=O)C3=C(C(=O)C(C)=C(OC4CC4)C3=O)N1CC1NC12 (some centres undefined)	0.63 nM
CO[C@@]12C(COC(N)=O)C3=C(C(=O)C(C)=C(NCCCO)C3=O)N1CC1NC12 (some centres undefined)	459 nM
